ChEMBL document CHEMBL4825662 (J Med Chem, 2021)
pEC50: −log10 of the molar value. Values after ≈ are worked out from the molar mass of the structure shown.

Columns and labels:
[1] = Intrinsic clearance in human liver microsomes preincubated followed by NADPH addition and measured up to 45 mins by LC-MS/MS analysis; format: ADME, Microsome
[2] = Cmax in Beagle dog at 3 mg/kg, po measured after 0.03 to 24 hrs by UHPLC-TOF method; format: ADME, organism-based, Canis lupus familiaris; set-up: route oral, dose 3 mg/kg, time 0.03-24 hrs; settings: in vivo
[3] = Intrinsic clearance in Beagle dog hepatocytes at 3 uM assessed per million cells measured up to 60 mins by LC-MS/MS analysis; format: ADME, cell-based, Canis lupus familiaris, Hepatocyte; settings: read-out: CLH
[4] = Protein binding in human plasma assessed as unbound fraction at 5 uM by LC-MS/MS analysis based equilibrium dialysis method; format: ADME, cell-free
[5] = Cmax in CD1 mouse at 10 mg/kg, po measured after 0.083 to 24 hrs by UHPLC-TOF method; format: ADME, organism-based; set-up: route oral, time 0.083-24 hrs, dose 10 mg/kg; settings: in vivo
[6] = Cytotoxicity against human HepG2 cells by MTT assay; format: cell-based
How it was run: (§1)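 Viability was assessed by MTT after culture with compound at 0.01 nM to 100 μM, run in parallel with plaque reduction assays. Values are the average of at least two testing occasions.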

[7] = Half life in human liver microsomes preincubated followed by NADPH addition and measured up to 45 mins by LC-MS/MS analysis; format: ADME, Microsome
[8] = Efflux ratio of apparent permeability in MDCK-MDR1 cells at 10 uM measured at 60 mins by LC-MS/MS analysis; format: ADME, cell-based, Canis lupus familiaris; settings: dog, MDCK-MDR1
Human orthopneumovirus [9] = test: Antiviral activity against Respiratory syncytial virus A2 infected in human Huh7 cells by Plaque reduction assay; format: functional, organism-based; settings: A2, Huh-7
How it was run: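 Huh-7 cells were infected with RSV strain A2 in the presence of compound. Values are the average of at least two testing occasions.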

[10] = Intrinsic clearance in human hepatocytes at 3 uM assessed per million cells measured up to 60 mins by LC-MS/MS analysis; format: ADME, cell-based, Hepatocyte; settings: read-out: CLH
[11] = Half life in Beagle dog at 0.3 mg/kg, iv measured after 0.03 to 24 hrs by UHPLC-TOF method; format: ADME, organism-based, Canis lupus familiaris; settings: in vivo, time 0.03-24 hrs
How it was run: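 Dogs dosed IV as a suspension of amorphous solid. Serial blood at 2, 5, 15 min and 1, 2, 4, 8, 12, 24 h into heparinized tubes, centrifuged at 4 °C for 10 min at 3000g. Plasma snap-frozen and stored at −20 °C, then analysed by UHPLC-TOF.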

[12] = Thermodynamic solubility in PBS at 1 to 100 uM at pH 7.4 by HPLC-UV method; format: physicochemical; settings: dose 1-100 µM, read-out: Therm_solubility
[13] = Half life in CD1 mouse at 10 mg/kg, po measured after 0.083 to 24 hrs by UHPLC-TOF method; format: ADME, organism-based; settings: in vivo, time 0.083-24 hrs
[14] = Apparent permeability across apical to basolateral side in MDCK-MDR1 cells at 10 uM measured at 60 mins by LC-MS/MS analysis; format: ADME, cell-based, Canis lupus familiaris; settings: dog, MDCK-MDR1
[15] = Oral bioavailability in Beagle dog at 3 mg/kg measured after 0.03 to 24 hrs by UHPLC-TOF method; format: ADME, organism-based, Canis lupus familiaris; settings: in vivo, 3 mg/kg, time 0.03-24 hrs
How it was run: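 Dogs examined by a veterinary surgeon before each session, fed 2 h post-dose, water ad libitum, dosed as amorphous-solid suspension. Serial blood into heparinized tubes, centrifuged at 4 °C for 10 min at 3000g; plasma snap-frozen at −20 °C. IV sampling 2 min–24 h, oral 15 min–24 h. Plasma analysed by UHPLC-quadrupole-TOF MS.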

[16] = Protein binding in dog plasma assessed as unbound fraction at 5 uM by LC-MS/MS analysis based equilibrium dialysis method; format: ADME, cell-free, Canis lupus familiaris
[17] = Half life in Beagle dog liver microsomes preincubated followed by NADPH addition and measured up to 45 mins by LC-MS/MS analysis
[18] = Oral bioavailability in CD1 mouse at 10 mg/kg measured after 0.03 to 24 hrs by UHPLC-TOF method; format: ADME, organism-based; settings: in vivo, time 0.03-24 hrs
How it was run: (§2)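 Male CD-1 mice, acclimatized and individually housed, dosed IV and PO as amorphous-solid suspension. Terminal cardiac-puncture blood into heparinized tubes on wet ice, centrifuged at 4 °C within 15 min; plasma snap-frozen at −20 °C. IV arm sampled 2 min–24 h, oral arm 5 min–24 h. Plasma analysed by UHPLC-quadrupole-TOF MS.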

[19] = Half life in Beagle dog at 3 mg/kg, po measured after 0.03 to 24 hrs by UHPLC-TOF method; format: ADME, organism-based, Canis lupus familiaris; settings: in vivo, time 0.03-24 hrs
[20] = Volume of distribution at steady state in CD1 mouse at 1 mg/kg, iv measured after 0.083 to 24 hrs by UHPLC-TOF method; format: ADME, organism-based; settings: in vivo, time 0.083-24 hrs, read-out: Vdss; how it was run: as §2
[21] = Half life in CD1 mouse at 1 mg/kg, iv measured after 0.03 to 24 hrs by UHPLC-TOF method; format: ADME, organism-based; settings: in vivo, time 0.03-24 hrs
[22] = Tmax in Beagle dog at 3 mg/kg, […] by UHPLC-TOF method; format: ADME, organism-based, Canis lupus familiaris; settings: in vivo, po
[23] = Tmax in CD1 mouse at 10 mg/kg, po measured after 0.083 to 24 hrs by UHPLC-TOF method; format: ADME, organism-based; settings: in vivo, time 0.083-24 hrs; how it was run: as §2
[24] = Half life in human hepatocytes at 3 uM measured up to 60 mins by LC-MS/MS analysis; format: ADME, cell-based, Hepatocyte
[25] = Protein binding in rat plasma assessed as unbound fraction at 5 uM by LC-MS/MS analysis based equilibrium dialysis method; format: ADME, cell-free
[26] = Half life in rat hepatocytes at 3 uM measured up to 60 mins by LC-MS/MS analysis; format: ADME, cell-based, Hepatocyte
[27] = Intrinsic clearance in Beagle dog liver microsomes preincubated followed by NADPH addition and measured up to 45 mins by LC-MS/MS analysis; format: ADME, Canis lupus familiaris, Microsome
[28] = Clearance in CD1 mouse at 1 mg/kg, iv measured after 0.083 to 24 hrs by UHPLC-TOF method; format: ADME, organism-based; settings: in vivo, time 0.083-24 hrs
[29] = Intrinsic clearance in Sprague-Dawley rat liver microsomes preincubated followed by NADPH addition and measured up to 45 mins by LC-MS/MS analysis; format: ADME, Microsome
[30] = Clearance in Beagle dog at 0.3 mg/kg, iv measured after 0.03 to 24 hrs by UHPLC-TOF method; format: ADME, organism-based, Canis lupus familiaris; settings: in vivo, time 0.03-24 hrs
[31] = Intrinsic clearance in rat hepatocytes at 3 uM assessed per million cells measured up to 60 mins by LC-MS/MS analysis; format: ADME, cell-based, Hepatocyte; settings: read-out: CLH
[32] = Half life in Beagle dog hepatocytes at 3 uM assessed per million cells measured up to 60 mins by LC-MS/MS analysis; format: ADME, cell-based, Canis lupus familiaris, Hepatocyte
[33] = Apparent permeability across basolateral side to apical side in MDCK-MDR1 cells at 10 uM measured at 60 mins by LC-MS/MS analysis; format: ADME, cell-based, Canis lupus familiaris; settings: dog
[34] = Cmax in CD1 mouse at 5 mg/kg, po measured after 0.03 to 24 hrs by UHPLC-TOF method; format: ADME, organism-based; set-up: route oral, time upper 24 hrs, time lower 0.03 hrs, dose 5 mg/kg; settings: in vivo
[35] = Cytotoxicity against African green monkey Vero cells by MTT assay; format: cell-based; settings: chlorocebus sabaeus; how it was run: as §1
[36] = Half life in Sprague-Dawley rat liver microsomes preincubated followed by NADPH addition and measured up to 45 mins by LC-MS/MS analysis; format: ADME, Microsome
[37] = Cmax in Sprague-Dawley rat at 5 mg/kg, po administered via gavage measured after 0.02 to 24 hrs by tandem liquid chromatography/mass spectrometry; format: ADME, organism-based; set-up: route oral, dose 5 mg/kg, time upper 24 hrs, time lower 0.02 hrs; settings: in vivo
How it was run: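 Male Sprague–Dawley rats weighing 200–250 g, 3 per route, were used. The i.v. bolus was 1 mg/kg at 1 mg/mL in 40:60 dimethylacetamide/saline. Oral gavage doses were 5 or 10 mg/kg at 5 mg/mL in 1% methyl cellulose with 0.1% Tween 80. Heparinized blood was taken at 0.02–24 h (ten time points). Plasma was analyzed by LC-MS/MS after acetonitrile precipitation.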

[38] = Oral bioavailability in CD1 mouse at 5 mg/kg measured after 0.03 to 24 hrs by UHPLC-TOF method; format: ADME, organism-based; settings: in vivo, time 0.03-24 hrs; how it was run: as §2
[39] = Drug metabolism in human liver microsomes assessed as metabolite M1 formation at 10 uM incubated for 60 mins by HPLC method; format: ADME, Microsome; settings: 1 h
How it was run: (§3)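 Compound at 10 μM was incubated with rat or human liver microsomes. Sites of metabolism were proposed from mass spectral fragmentation patterns.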

[40] = Volume of distribution at steady state in Sprague-Dawley rat at 1 mg/kg, iv administered […] measured after 0.02 to 24 hrs by tandem liquid chromatography/mass spectrometry; format: ADME, organism-based; settings: in vivo, time 0.02-24 hrs, read-out: Vdss
How it was run: (§4)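 Male Sprague–Dawley rats (200–250 g), 3 per route. IV bolus at 1 mg/kg, 1 mg/mL in 40:60 dimethylacetamide/saline; oral gavage at 5 or 10 mg/kg, 5 mg/mL in 1% methyl cellulose, 0.1% Tween 80 in water. Serial blood at 0.02–24 h (ten points) into heparin, spun at 4 °C, plasma frozen; acetonitrile protein precipitation, ESI LC-MS/MS with matrix curve and internal standards.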

[41] = Drug metabolism in rat liver microsomes assessed as metabolite M1 formation at 10 uM incubated for 60 mins by HPLC method; format: ADME, Microsome; settings: 1 h; how it was run: as §3
[42] = Oral bioavailability in Sprague-Dawley rat at 10 mg/kg administered via gavage measured after 0.02 to 24 hrs by tandem liquid chromatography/mass spectrometry; format: ADME, organism-based; settings: in vivo, time 0.02-24 hrs; how it was run: as §4
[43] = Clearance in Sprague-Dawley rat at 1 mg/kg, iv administered […] measured after 0.02 to 24 hrs by tandem liquid chromatography/mass spectrometry; format: ADME, organism-based; settings: in vivo, time 0.02-24 hrs
[44] = Kinetic solubility of compound in PBS at 200 uM at pH 7.4 by LC-MS/LC-UV analysis; format: physicochemical; settings: read-out: Kinetic_solubility
How it was run: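 Compound added from DMSO into PBS pH 7.4; precipitation measured across a range of concentrations.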

Human orthopneumovirus [45] = test: Antiviral activity against Respiratory syncytial virus A2 infected in African green monkey Vero cells by Plaque reduction assay; format: functional, organism-based
[46] = Apparent permeability of compound in wild type MDCK at 10 uM incubated for 1 hr by LC-MS/MS assay; format: ADME, Canis lupus familiaris; settings: dog

NCc1ccc2c(c1)nc(CN1C(=O)C3(CC3)c3ccc(F)cc31)n2C1CCOCC1
intrinsic clearance (CLint) [1]: 66.4 µL/min | Cmax [2]: 505 ng/mL | hepatocyte CLint at 3 µM [3]: 0.8 µL/min/1e6 cells | fraction unbound at 5 µM [4]: 0.548 | Cmax [5]: 450 ng/mL | CC50 [6]: > 25000 nM | half-life [7]: 0.348 h | efflux ratio at 1 h, 10 µM [8]: 94 | pEC50 (Human orthopneumovirus [9]): 8.62 | hepatocyte CLint at 3 µM [10]: 7.1 µL/min/1e6 cells | half-life [11]: 5.2 h | solubility thermodynamic [12]: 1270 µM (≈ 534 µg/mL) | half-life [13]: 1.4 h | Papp A→B at 1 h, 10 µM [14]: 0.4 ×10⁻⁶ cm/s | F [15]: 163% | fraction unbound at 5 µM [16]: 0.497 | half-life [17]: 55.8 h | bioavailability [18]: 39.4% | half-life [19]: 3.1 h | Vd [20]: 5.5 L/kg | half-life [21]: 1.7 h | Tmax [22]: 0.5 h | Tmax [23]: 1.7 h | half-life at 3 µM [24]: 3.28 h | fraction unbound at 5 µM [25]: 0.399 | half-life at 3 µM [26]: 1.02 h | intrinsic clearance [27]: 0.4 µL/min | clearance [28]: 58 mL/min/kg | Microsomal intrinsic clearance [29]: 5.2 µL/min | clearance [30]: 19.2 mL/min/kg | hepatocyte CLint at 3 µM [31]: 21.2 µL/min/1e6 cells | half-life at 3 µM [32]: > 16.7 h | Papp B→A at 1 h, 10 µM [33]: 40.6 ×10⁻⁶ cm/s

CC(C)CCn1c(CN2C(=O)C3(CC3)c3ccccc32)nc2cc(CN)ccc21
intrinsic clearance (CLint) [1]: 592 µL/min | Cmax [34]: 6 ng/mL | CC50 [35]: 15300 nM | half-life [36]: > 1.58 h | Cmax [37]: 6 ng/mL | fraction unbound at 5 µM [4]: 0.07 | bioavailability [38]: 4% | Drug metabolism [39]: Metabolite_Detected | half-life [7]: 0.0833 h | Vd [40]: 34 L/kg | solubility thermodynamic [12]: 155 µM (≈ 60.2 µg/mL) | Drug metabolism [41]: Metabolite_Detected | fraction unbound at 5 µM [16]: 0.1 | bioavailability [42]: 4% | half-life [17]: > 1.67 h | Vd [20]: 34 L/kg | fraction unbound at 5 µM [25]: 0.1 | clearance [43]: 98 mL/min/kg | solubility kinetic at 200 µM [44]: 155 µM (≈ 60.2 µg/mL) | pEC50 (Human orthopneumovirus [45]): 7.51 | intrinsic clearance [27]: < 28 µL/min | Papp at 1 h, 10 µM [46]: 12 ×10⁻⁶ cm/s | clearance [28]: 98 mL/min/kg | Microsomal intrinsic clearance [29]: < 19 µL/min
